A selection: hits, their analogues and other compounds. The true share with any hit is near 2.6%.
PvdQ inh: P. aeruginosa PvdQ acylase inhibition; inhibition, % at 10 µM; actives 0.063% (n = 340,000); purified PvdQ acylase, fluorescence plate reader; in the data active means inhibition above about 30%, passing the limit was not always enough;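 further: 0% = vehicle neutral wells and 100% = reference inhibitor wells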
Xi reactivation: X-chromosome reactivation activator; XiGFP mouse fibroblasts, % GFP-positive cells imaging, 3 d; cells co-treated with 5-aza-dC sensitizer; scaled so ellipticine positive control = 100%; activation, % at 7.58 µM; actives 0.055% (n = 360,000); AID 743238;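 active means mean normalized replicate activation at least 10% and every replicate at or above 10%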;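 further: 0% = median of on-plate neutral control wells and 100% = ellipticine 6 µM median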
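Material: SV40-immortalized XiGFP fibroblast cells, line 68-5-11 | Buffer or medium: DMEM containing 5-aza-dC | Dosing: One concentration, pinned | Times: 3 d treatment, 15 min room-temperature fixation | Controls: Ellipticine 6 µM positive control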
SR-BI HDL uptake: blocks mouse SR-BI lipid uptake from DiI-HDL | actives 0.96% (n = 320,000) | inhibition, % at 12.5 µM | ldlA[mSR-BI] CHO cells, DiI-HDL uptake fluorescence, 3 h | AID 488896;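 active means mean replicate inhibition of at least 70% and a set share of replicates each scoring 70 or more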;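 further: 0% = median of neutral control wells and 100% = median of positive control wells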
Target sequence (Q61009 whole entry, looked up): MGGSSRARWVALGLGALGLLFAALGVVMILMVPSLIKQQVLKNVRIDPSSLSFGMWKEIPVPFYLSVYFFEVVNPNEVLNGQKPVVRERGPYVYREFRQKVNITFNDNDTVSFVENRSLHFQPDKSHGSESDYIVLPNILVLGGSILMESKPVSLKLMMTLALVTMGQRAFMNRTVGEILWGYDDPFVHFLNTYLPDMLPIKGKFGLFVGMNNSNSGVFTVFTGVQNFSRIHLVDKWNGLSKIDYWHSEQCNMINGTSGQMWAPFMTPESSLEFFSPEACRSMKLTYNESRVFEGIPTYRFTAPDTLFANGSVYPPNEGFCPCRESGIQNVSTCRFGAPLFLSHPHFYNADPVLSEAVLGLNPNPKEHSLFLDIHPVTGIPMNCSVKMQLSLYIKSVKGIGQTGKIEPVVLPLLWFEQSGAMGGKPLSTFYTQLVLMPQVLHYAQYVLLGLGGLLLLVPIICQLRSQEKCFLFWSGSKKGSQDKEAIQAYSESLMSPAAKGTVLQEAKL
Ecoli rRNA inh: inhibits bacterial ribosomal RNA function over humanized ribosomes. GFP signal change (wild-type ribosome), % (test concentration not listed). AID 720706. E. coli WT GFP vs humanized-ribosome RFP mutants, fluorescence, 24 h; active compounds read low; DMSO median 0, no signal -100. actives 1.6% (n = 350,000);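 active means significant combined selectivity score with lowered wild-type GFP, culture density cut under 30%, mutant RFP and density less affected; inactive means any of these conditions unmet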
dFosB act-1: enhances mouse delta FosB homodimer DNA binding. P13346. purified delta FosB, TAMRA-CDK5 oligo fluorescence polarization; percent of positive-control signal above neutral wells. activation, % at 25 µM. actives 0.99% (n = 340,000). AID 493131;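 active means mean activation above about 17%, with every replicate also reaching it, limit read from the data, passing the limit was not always enough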
SR-BI uptake up: SR-BI HDL lipid transfer activation | CHO ldlA[mSR-BI] cells, DiI-HDL uptake fluorescence, 3 h; 100 = double the neutral-control signal | activation, % at 12.5 µM | actives 0.096% (n = 320,000) | AID 504775;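 active means mean replicate activation of at least 60% and every replicate at or above 60%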;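 further: 0% = median plate neutral-control signal and 100% = twice that signal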
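Assay system: LDL receptor-deficient CHO ldlA cells overexpressing murine SR-BI / Medium: BSA-supplemented, HEPES-buffered Ham's F12, pH 7.4 / Probe or stimulus: DiI-labelled HDL at 10 µg/mL final / Timing: compound with DiI-HDL co-incubation, 3 h at 37 °C / Technique: bottom-read cell fluorescence after medium removal, ex 550/em 595 nm / Measure: HDL uptake via cellular fluorescence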
dFosB act-2: delta FosB (mouse) homodimer activation. purified delta FosB, TAMRA-CDK5 oligo fluorescence polarization; normalised: neutral wells 0, positive control 100. 2,400 tested, under 10 active. activation, % at 24.9 µM. shares compounds with dFosB act-1. AID 588690;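 active means highest replicate activation at or above 34% and every replicate reaching that threshold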;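 further: higher polarization means more probe DNA bound by delta FosB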
* = called active by the depositor; ? = inconclusive; . = not tested or not shown.

SMILES	PvdQ inh	Xi reactivation	SR-BI HDL uptake	Ecoli rRNA inh	dFosB act-1	SR-BI uptake up	dFosB act-2
Cc1cccc(C)c1N1C(=O)CC(N(O)c2ccccc2)C1=O (stereo not given)	0.8	.	-8.5	.	-0.6	8.5	.
CN1CCN(C2Cc3ccccc3Sc3cc(C(F)(F)F)ccc32)CC1 (stereo not given)	.	0.2	.	-51.0	.	.	.
COc1ccc2oc(C(=O)Nc3nc4ccc(S(C)(=O)=O)cc4s3)c(C)c2c1	8.6	0.0	26.5	6.7	61.0*	-26.6	6.5
Clc1cccc(CNc2nc(-c3cccnc3)nc3ccccc23)c1	1.1	0.1	.	0.8	54.8*	.	1.6
Cc1ccc(OCC(=O)Nc2ccc(CN3CCCCC3)cc2)c(C)c1	17.5	0.0	5.9	0.1	1.9	-5.9	.
C=CCNC(=O)C1CC(=O)N(c2ccc(OCC(=O)Nc3ccc(Cl)c(C(F)(F)F)c3)cc2)C1 (stereo not given)	-3.9	.	46.2	.	27.0*	-46.2	-0.4
COc1cc(-c2cc(C(=O)Nc3cccc(C(C)=O)c3)c3ccccc3n2)cc(OC)c1OC	3.7	0.0	84.5*	-0.5	28.1*	-84.5	2.2
COc1ccc2cc(OCC(=O)NNC(=O)Nc3ccc(F)cc3)ccc2c1	0.8	0.1	-8.9	2.7	21.2*	8.9	0.4
O=C(CN1C(=O)c2ccccc2C1=O)NCC(=O)OCC(=O)c1ccc(Br)cc1	-18.8	.	-19.0	.	46.1*	19.0	6.3
O=C(Cc1cccc2ccccc12)N/N=C/c1ccc(OC(=O)/C=C/c2ccco2)cc1	-4.1	.	32.0	.	18.4*	-32.0	0.6
O=C1CCN(CCc2ccccc2)CCN1[C@H](CSc1ccccc1)Cc1ccccc1	-2.7	0.4	-9.3	-38.8	-4.6	9.3	.
O=C(Nc1nccs1)c1ccc(S(=O)(=O)c2ccccc2)cc1	0.9	.	1.8	9.0	3.7	-1.8	.
COc1ccc2cc(CN(CC3COCCO3)S(=O)(=O)c3ccc(Cl)cc3)c(=O)[nH]c2c1 (stereo not given)	-7.9	.	-283.8	.	38.6*	?	-1.0
Cc1ccc(N2CC(=O)Nc3c(oc4nc(-c5ccccc5)cc(C)c34)C2=O)cc1	-5.5	0.2	-11.1	13.2	23.9*	11.1	0.8
CC(=O)c1cc(NC(=O)c2ccc(Cl)cc2)c(=O)oc1/C=C/N(C)C	-2.2	.	10.2	.	2.5	-10.2	.
O=C(NCc1nc(-c2ccc(C(F)(F)F)cc2)no1)Nc1ccc(OC(F)(F)F)cc1	-1.9	0.3	-27.8	-24.9	23.5*	27.8	2.7
O=C(NC1CCCCCC1)C1CCN(S(=O)(=O)c2c(Cl)cccc2Cl)CC1	-10.9	-0.1	11.0	-0.2	-12.1	-11.0	.
Cc1c(C(=O)OCC(=O)NCc2ccco2)oc2ccccc12	-14.8	0.2	8.7	6.7	-0.3	-8.7	.
C=CC(=O)Nc1cccc(CN2C(=O)N(c3cc(OC)cc(OC)c3)Cc3cnc(NCCCCN(CC)CC)nc32)c1	-6.7	.	-15.6	.	35.9*	15.6	?
Cc1ccc(N(C(=O)Cn2nnc(-c3ccc(F)cc3)n2)C(C(=O)NC(C)(C)C)c2ccncc2)cc1 (stereo not given)	16.7	0.2	-13.5	13.9	-4.7	13.5	.
COc1ccc(OC)c(/C=N/NC(=O)c2[nH]nc3c2CCc2ccccc2-3)c1	5.4	0.1	43.0	5.6	22.8*	-43.0	0.5
Cc1c(C(=O)NNC(=O)Nc2ccc([N+](=O)[O-])cc2)oc2ccccc12	-8.6	0.0	-18.0	-3.6	66.6*	18.0	1.4
CN(C)S(=O)(=O)c1ccc2oc(SCC(=O)c3c(N)n(C4CC4)c(=O)[nH]c3=O)nc2c1	-19.7	-0.1	-3.3	10.9	20.4*	3.3	4.6
COc1cccc(C2CC(c3ccccc3)=NN2S(=O)(=O)c2ccc(C)cc2)c1OC (stereo not given)	4.9	0.3	-33.5	10.9	38.9*	33.5	0.8
Cc1ccc(CC2C(=O)N(c3ccccc3)C(=O)C2C)cc1 (stereo not given)	-8.5	0.3	-7.4	-4.1	-6.9	7.4	.
SMILES	PvdQ inh	Xi reactivation	SR-BI HDL uptake	Ecoli rRNA inh	dFosB act-1	SR-BI uptake up	dFosB act-2
Cc1ccccc1C(=O)Nc1nnc(CC(=O)N/N=C/c2ccco2)s1	-3.6	0.6	.	7.3	39.6*	.	5.2
Cc1ccc2sc(N(CCN(C)C)C(=O)c3ccc4ccccc4c3)nc2c1C	1.6	0.0	52.6	-2.0	39.3*	-52.7	1.6
Cc1ccc(NC(=O)c2c(C)nc3ccccn23)cc1C	-2.5	-0.1	-1.8	-10.7	0.4	1.8	.
O=C1c2cccc3cccc(c23)C(=O)N1CCc1ccccc1	-11.3	0.0	26.3	26.4	-6.4	-26.3	.
CC(C)(C)c1ccc(C(=O)OCC(=O)Nc2sc3c(c2C#N)CCC3)cc1	1.8	0.2	-3.5	8.7	0.3	3.5	.
CCOC(=O)c1c(CN2CCOCC2)oc2ccc(OC(C)=O)cc12	-12.5	0.0	-4.4	7.1	-2.4	4.4	.
Cc1ccc(NC(=O)CSc2nnc(NC(=O)C3CC3)s2)cc1	-4.6	0.1	-3.3	5.8	31.1*	3.3	0.5
CC(=O)c1ccc(NC(=O)C(C)N(C)CC(=O)Nc2cccc(F)c2)cc1 (stereo not given)	0.9	-0.1	-0.6	4.0	-1.2	0.6	.
CCc1ccc(-c2nn[nH]n2)cc1	-16.4	.	-2.4	.	-6.2	2.4	.
O=C(Cn1nc(C(=O)O)c2ccccc2c1=O)Nc1ccc(F)cc1F	-14.0	0.2	.	7.6	25.6*	.	3.2
O=C(CSc1nnc(NC(=O)c2cccc(F)c2)s1)NC1CCCC1	-15.3	.	.	14.6	60.3*	.	1.2
C/C(=N\NC(=O)c1ccc(OC2OCCOC2Oc2ccc(C(=O)N/N=C(\C)c3ccncc3)cc2)cc1)c1ccncc1 (stereo not given)	-5.7	.	.	2.6	96.7*	.	2.8
O=C(Nc1ccc(Cl)cc1)c1ccc(OC2CSC2)cc1	-14.4	0.4	6.7	12.6	20.8*	-6.7	5.5
Cc1c(C(=O)Nc2ccc(-c3nnc4n3CCCCC4)cc2)oc2c1ccc1ccccc12	6.0	0.2	49.2	.	32.2*	-49.2	3.6
COc1cc(C(=O)Nc2nc3ccc(S(C)(=O)=O)cc3s2)cc(OC)c1C	-10.5	0.5	69.1	2.5	30.1*	-69.1	1.4
C/C(CC(=O)Nc1cc(C)ccn1)=N\NC(=O)c1ccc(C(C)(C)C)cc1	-5.0	0.1	3.1	-6.1	-3.9	-3.1	.
COc1ccc(-c2c(C#N)c(N)nc(Sc3ccc(Cl)cc3)c2C#N)cc1	-15.5	0.3	-14.5	21.7	120.5*	14.5	2.1
Cc1ccc(C)c(OCc2cc(C(=O)NC3CCN(Cc4ccccc4)CC3)no2)c1	-16.0	0.2	31.6	-24.4	21.9*	-31.6	3.5
CC(C)C(N)c1csc(Nc2ccc(C(=O)NCCCO)cn2)n1 (stereo not given)	.	0.0	.	3.5	.	.	.
O=C(COC(=O)c1cc(-c2cccc(Br)c2)nc2ccccc12)NCC1CCCO1 (stereo not given)	2.9	0.0	38.6	1.4	-18.7	-38.6	.
